This note sets out measurements from ChEMBL document CHEMBL2046423, “NOSH-Aspirin: A Novel Nitric Oxide-Hydrogen Sulfide-Releasing Hybrid: A New Class of Anti-inflammatory Pharmaceuticals” (ACS Med Chem Lett, 2012).

The structures appear in SMILES notation. The source made the active and inactive calls. The calls are words filed in the database; no cut-off is given here. Where only a bound is given, the exact number is not on record here.

The test system of data set [1] is BXPC-3. As to the kind of experiment: Cytotoxicity against human BxPC3 cells expressing COX1 and COX2 after 24 hrs by MTT assay. In kind it is functional, cell-based. To be noted: BXPC-3, 24 h. The method, boiled down:
(§1)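 Human cancer cell lines were exposed to compound and cell viability was read at 24 h. IC50 values were calculated from the viability data. Mean ± SEM of at least four experiments, each run in triplicate.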

Data set [2] deals with A549. As to the kind of experiment: Cytotoxicity against human A549 cells after 24 hrs by MTT assay. In kind it is functional, cell-based. The note with it: A549, 24 h. The method, boiled down: as §1
The subject of data set [3] is MCF7. Kind of data set: Cytotoxicity against human MCF7 cells expressing ER after 24 hrs by MTT assay. In kind it is functional, cell-based. To be noted: MCF7, 24 h. In short, it runs like this: as §1
Data set [4] relates to LNCaP. As to the kind of experiment: Cytotoxicity against human LNCAP cells after 24 hrs by MTT assay. In kind it is functional, cell-based. The method, boiled down:
as §1

In data set [5] the test system is HCT-15. As to the kind of experiment: Cytotoxicity against COX deficient human HCT15 cells after 24 hrs by MTT assay. In kind it is functional, cell-based. The note with it: HCT-15, 24 h. In short, it runs like this: as §1
For data set [6], the system named is MDA-MB-231. As to the kind of experiment: Cytotoxicity against ER deficient human MDA-MB-231 cells after 24 hrs by MTT assay. In kind it is functional, cell-based. The note with it: MDA-MB-231, 24 h. The method, boiled down: as §1
The test system of data set [7] is Rattus norvegicus. Kind of data set: Antiinflammatory activity in rat assessed as reduction of carrageenan-induced paw volume at 0.56 mmol/kg after 6 hrs. In kind it is functional.
Data set [8] concerns SW480. Kind of data set: Cytotoxicity against human SW480 cells expressing COX1 after 24 hrs by MTT assay. In kind it is functional, cell-based. To be noted: SW480, 24 h. The method, boiled down:
as §1

Data set [9] deals with Jurkat. Kind of data set: Cytotoxicity against human Jurkat cells expressing COX1 and COX2 after 24 hrs by MTT assay. In kind it is functional, cell-based. In short, it runs like this:
as §1

In data set [10] the test system is Rattus norvegicus. Kind of data set: Antiinflammatory activity in rat assessed as reduction of carrageenan-induced paw volume at 0.56 mmol/kg after 1 hr. In kind it is functional.
Data set [11] relates to MIA PaCa-2. Kind of data set: Cytotoxicity against COX deficient human MIAPaCa2 cells after 24 hrs by MTT assay. The note with it: MIA PaCa-2, 24 h. In kind it is functional, cell-based. The method, boiled down: as §1
Data set [12] has as its system Rattus norvegicus. Kind of data set: Antiinflammatory activity in rat assessed as increase of carrageenan-induced TNFalpha level in plasma at 0.56 mmol/kg by ELISA. In kind it is functional.
The test system of data set [13] is Rattus norvegicus. As to the kind of experiment: Antiinflammatory activity in rat assessed as reduction of carrageenan-induced PGE2 level in paw exudates at 0.21 mmol/kg by […] (reference value: 82 +/- 2 pg/mg). In kind it is functional.
In data set [14] the test system is SK-BR-3. Kind of data set: Cytotoxicity against ER deficient human SKBR3 cells after 24 hrs by MTT assay. In kind it is functional, cell-based. The note with it: SK-BR-3, 24 h. The method, boiled down: as §1
For data set [15], the system named is Rattus norvegicus. Kind of data set: Antiinflammatory activity in rat assessed as reduction of carrageenan-induced paw volume at 0.56 mmol/kg after 1 to 3 hrs. In kind it is functional.
Data set [16] relates to HT-29. As to the kind of experiment: Ratio of aspirin IC50 to compound IC50 for human HT-29 cells expressing COX1 and COX2 after 24 hrs by MTT assay. In kind it is functional. In short, it runs like this:
as §1

Data set [17] deals with HT-29. As to the kind of experiment: Cytotoxicity against human HT-29 cells expressing COX1 and COX2 after 24 hrs by MTT assay. In kind it is functional, cell-based. The note with it: HT-29, 24 h. The method, boiled down: as §1
For data set [18], the system named is HT-29. Kind of data set: Cytotoxicity against human HT-29 cells expressing COX1 and COX2 assessed as lactate dehydrogenase release at 4 times IC50 after 2 to 8 hrs. In kind it is functional. The method, boiled down: (§2)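 HT-29 colon cancer cells were treated with several concentrations for 2, 4, 6, 8 or 24 h. Cytotoxicity was read as LDH release (%) relative to untreated controls.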

For data set [19], the system named is HT-29. Kind of data set: Cytotoxicity against human HT-29 cells expressing COX1 and COX2 assessed as lactate dehydrogenase release after 2 to 24 hrs. In kind it is functional, cell-based. In short, it runs like this: as §2
Data set [20] has as its system Rattus norvegicus. As to the kind of experiment: Antiinflammatory activity in rat assessed as reduction of carrageenan-induced paw volume at 0.52 mmol/kg after 2 to 6 hrs. In kind it is functional.
In data set [21] the test system is Rattus norvegicus. As to the kind of experiment: In vivo drug metabolism in carrageenan treated rat assessed as increase of nitric oxide release in plasma by Griess reaction. In kind it is ADME, organism-based. In short, it runs like this: (§3)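 Blood was collected at the end of the carrageenan paw edema study from rats given vehicle, the reference or the test compound (0.21 or 0.52 mmol/kg). Plasma NOx and H2S were quantified. Mean ± SEM, four rats per group.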

The species entered for data set [22] is Rattus norvegicus. Kind of data set: Antiinflammatory activity in rat assessed as reduction of carrageenan-induced paw volume measured after 6 hrs. In kind it is functional, organism-based.
In data set [23] the test system is Rattus norvegicus. As to the kind of experiment: Antiinflammatory activity in rat assessed as reduction of carrageenan-induced paw volume at 0.21 mmol/kg after 3 hrs. In kind it is functional.
Data set [24] deals with Rattus norvegicus. As to the kind of experiment: In vivo drug metabolism in carrageenan treated rat assessed as increase of H2S release in plasma by […]. In kind it is ADME, organism-based. The method, boiled down: as §3
In data set [25] the test system is Rattus norvegicus. As to the kind of experiment: Antiinflammatory activity in rat assessed as reduction of carrageenan-induced paw volume at 0.21 mmol/kg after 6 hrs. In kind it is functional.
Data set [26] relates to HT-29. As to the kind of experiment: Cytotoxicity against human HT-29 cells expressing COX1 and COX2 assessed as lactate dehydrogenase release at 4 times IC50 after 24 hrs. In kind it is functional. In short, it runs like this:
as §2

Data set [27] relates to HT-29. As to the kind of experiment: Cytotoxicity against human HT-29 cells expressing COX1 and COX2 assessed as lactate dehydrogenase release at IC50 to 4 times IC50. In kind it is functional, cell-based. The note with it: TDE = time-dependent effect. In short, it runs like this:
as §2

In data set [28] the test system is Rattus norvegicus. As to the kind of experiment: Antiinflammatory activity in rat assessed as reduction of carrageenan-induced paw volume at 0.52 mmol/kg after 1 to 2 hrs. In kind it is functional.
For data set [29], the species on record is Rattus norvegicus. As to the kind of experiment: Antiinflammatory activity in rat assessed as reduction of carrageenan-induced COX2 expression in paw exudates by Western blot analysis. In kind it is functional, organism-based.
The test system of data set [30] is Rattus norvegicus. Kind of data set: Antiinflammatory activity in rat assessed as reduction of carrageenan-induced paw volume at 0.21 mmol/kg after 1 hr. In kind it is functional.
Data set [31] has as its system Rattus norvegicus. Kind of data set: Antiinflammatory activity in rat assessed as reduction of carrageenan-induced TNFalpha level in plasma at 0.52 mmol/kg by ELISA. In kind it is functional.
The test system of data set [32] is Rattus norvegicus. As to the kind of experiment: Antiinflammatory activity in rat assessed as reduction of carrageenan-induced TNFalpha level in plasma at 0.21 mmol/kg by ELISA. In kind it is functional.
In data set [33] the test system is Rattus norvegicus. As to the kind of experiment: Antiinflammatory activity in rat assessed as reduction of carrageenan-induced PGE2 level in paw exudates at 0.52 mmol/kg by […] (reference value: 82 +/- 2 pg/mg). In kind it is functional.
In data set [34] the test system is HT-29. As to the kind of experiment: Cytotoxicity against human HT-29 cells expressing COX1 and COX2 assessed as lactate dehydrogenase release at IC50 after 2 to 8 hrs. In kind it is functional. The method, boiled down: as §2
Data set [35] has as its system Rattus norvegicus. As to the kind of experiment: Antiinflammatory activity in rat assessed as reduction of carrageenan-induced COX1 expression in paw exudates at 0.21 to 0.52 mmol/kg by Western blot analysis. In kind it is functional, organism-based.

Take `CC(=O)Oc1ccccc1C(=O)O` [ASPIRIN]: the half-maximal inhibitory concentration (IC50) in [1], in data set [2], in data set [3], in data set [4], in data set [5] and in [6] was above 5000 µM in each case. The IC50 in [8], in data set [9], in data set [11] and in data set [14] was above 5000 µM each time. The Activity in data set [7] was determined as 0.35 mL; in data set [10], 0.4 mL; in data set [12] it was 200 pg/mL; in data set [13] it was 12 pg/mg; in [15], 0.35 mL.

With `NC(=S)c1ccc(OC(=O)c2ccccc2OC(=O)CCCO[N+](=O)[O-])cc1`, the “Ratio IC50” value in data set [16] is given as above 600. For the same compound, the IC50 in data set [1] worked out at 5.5 µM; in data set [2] it was 6.5 µM; in data set [3], 5.7 µM; in data set [4], 4.3 µM; in data set [5], 5.9 µM; in data set [6] it was 6 µM. Further, the concentration for half-maximal inhibition (IC50) in data set [8] came out at 5.3 µM; in data set [9] it was 7 µM; in data set [17] it was 7.5 µM; in data set [11] it was 4.8 µM; in [14] it was 6.5 µM.

`O=C(CCCO[N+](=O)[O-])Oc1ccccc1C(=O)Oc1ccc(-c2cc(=S)ss2)cc1`: the Activity in data set [18] is 1%; in data set [19] it was “Dose-dependent effect”; in data set [20], 0.35 mL; in [22], “Dose-dependent effect”; in data set [23] it was 0.6 mL; in data set [25] it was 0.4 mL. In addition, the Activity in data set [26] was below 10%; in data set [27] it was “tde”; in data set [28] it was 0.45 mL; in data set [30], 0.5 mL; in [31], 40 pg/mL; in data set [13], 42 pg/mg. Besides, the results for the Activity in [32], in data set [33] and in data set [34] were 55 pg/mL, 21 pg/mg and 0.5%, respectively. Further, in [16], the “Ratio IC50” value is recorded as 100000. In addition, the IC50 amounted to 0.057 µM in data set [1]; 0.05 µM in [2]; 0.28 µM in [3]; 0.088 µM in data set [4]; 0.05 µM in [5]; 0.1 µM in [6]. Also, the IC50 was 0.06 µM in data set [8]; 0.1 µM in data set [9]; 0.048 µM in data set [17]; 0.047 µM in data set [11]; 0.075 µM in data set [14]. Moreover, the Drug metabolism entry in data set [21] and in data set [24] was “Dose-dependent effect” in each case. The inhibition entry in [29] is “Dose-dependent effect”. Further, in data set [35], the inhibition result is “Active”.

For the compound `O=C(CCC(=O)Oc1ccccc1C(=O)Oc1ccc(-c2cc(=S)ss2)cc1)OCCCCO[N+](=O)[O-]`, in [16], the “Ratio IC50” value was above 60000. Besides, the half-maximal inhibitory concentration (IC50) in [1] was 0.1 µM; in [2], 0.12 µM; in data set [3], 0.07 µM; in [4], 0.1 µM; in [5], 0.09 µM; in data set [6], 0.085 µM. For the same compound, the IC50 in data set [8] came to 0.097 µM; in [9] it was 0.09 µM; in data set [17], 0.08 µM; in data set [11] it was 0.102 µM; in data set [14], 0.088 µM.

In the case of `O=C(CCCC[C@@H]1CCSS1)Oc1ccccc1C(=O)OCCCCO[N+](=O)[O-]`, the “Ratio IC50” value in data set [16] is on record as above 16000. The half-inhibitory concentration (IC50) in data set [1] is 0.7 µM; in data set [2], 0.3 µM; in data set [3] it was 0.28 µM; in [4] it was 0.5 µM; in data set [5] it was 0.52 µM; in data set [6] it was 0.8 µM. In addition, the IC50 in data set [8] was found to be 0.6 µM; in data set [9] it was 0.24 µM; in [17], 0.3 µM; in [11] it was 0.8 µM; in data set [14], 0.55 µM.
